Measurements: ChEMBL document CHEMBL1124759, “Fluoronaphthyridines and quinolones as antibacterial agents. 2. Synthesis and structure-activity relationships of new 1-tert-butyl 7-substituted derivatives” (J Med Chem, 1990)
In brackets after ≈: the same amount, converted by molar mass.

Experiments:
Pseudomonas aeruginosa [1] = experiment: In vitro minimum inhibitory concentration (MIC) against Pseudomonas aeruginosa A 9843 at 37 degrees C for 18 h; assay type: functional
Summary of the method: (§1)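 Two-fold serial broth dilution in nutrient broth. Inoculum adjusted to 10^6 cfu/mL. Compounds tested from 0.0005 to 250 µg/mL.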

Klebsiella pneumoniae [2] = experiment: In vitro minimum inhibitory concentration (MIC) against Klebsiella pneumoniae A 9664 at 37 degrees C for 18 h.; assay type: functional; summary of the method: as §1
Morganella morganii = experiment: In vitro minimum inhibitory concentration (MIC) against Morganella morganii A 15153 at 37 degrees C for 18 h.; assay type: functional; summary of the method: as §1
Klebsiella pneumoniae [3] = experiment: Efficacy on systematic infections against Klebsiella pneumoniae A 9664 after oral administration in mice; assay type: functional; settings: read-out: PD50
Summary of the method: (§2)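 Mice given compound orally after lethal systemic infection. Read-out is the oral dose protecting 50% of mice from death (PD50), reported in mg/kg.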

Escherichia coli [4] = experiment: Efficacy on systematic infections against Escherichia coli A 15119 after oral administration in mice; assay type: functional; settings: read-out: PD50; summary of the method: as §2
Enterococcus faecalis = experiment: In vitro minimum inhibitory concentration (MIC) against Enterococcus faecalis A 9808 at 37 degrees C for 18 h.; assay type: functional; summary of the method: as §1
Staphylococcus aureus [5] = experiment: Efficacy on systematic infections against Staphylococcus aureus A 9537 after oral administration in mice; assay type: functional; settings: read-out: PD50; summary of the method: as §2
Pseudomonas aeruginosa [6] = experiment: Efficacy on systematic infections against Pseudomonas aeruginosa A 9843 after oral administration in mice; assay type: functional; settings: read-out: PD50; summary of the method: as §2
Staphylococcus aureus [7] = experiment: In vitro minimum inhibitory concentration (MIC) against Staphylococcus aureus Smith A 9537 at 37 degrees C for 18 hr; assay type: functional; summary of the method: as §1
Serratia marcescens = experiment: In vitro minimum inhibitory concentration (MIC) against Serratia marcescens A 20019 at 37 degrees C for 18 hr; assay type: functional; summary of the method: as §1
[8] = Tested for aqueous solubility; settings: aqueous medium
Enterococcus faecium = experiment: In vitro minimum inhibitory concentration (MIC) against Enterococcus faecium A 24885 at 37 degrees C for 18 h.; assay type: functional; summary of the method: as §1
Escherichia coli [9] = experiment: In vitro minimum inhibitory concentration (MIC) against Escherichia coli A 15119 at 37 degrees C for 18 h.; assay type: functional; summary of the method: as §1
Enterobacter cloacae = experiment: In vitro minimum inhibitory concentration (MIC) against Enterobacter cloacae A 9656 at 37 degrees C for 18 h.; assay type: functional
Pseudomonas aeruginosa [10] = experiment: In vitro minimum inhibitory concentration (MIC) against Pseudomonas aeruginosa A 9843 at 37 degree C for 18 h; assay type: functional; summary of the method: as §1
Pseudomonas aeruginosa [11] = experiment: In vitro minimum inhibitory concentration (MIC) against Pseudomonas aeruginosa A 9843 at 37 degrees Celsius for 18 h; assay type: functional; summary of the method: as §1

Compound	MIC (Pseudomonas aeruginosa [1]) [µg/mL]	MIC (Klebsiella pneumoniae [2]) [µg/mL]	MIC (Morganella morganii) [µg/mL]	ED50 (Klebsiella pneumoniae [3]) [mg/kg]	ED50 (Escherichia coli [4]) [mg/kg]	MIC (Enterococcus faecalis) [µg/mL]	ED50 (Staphylococcus aureus [5]) [mg/kg]	ED50 (Pseudomonas aeruginosa [6]) [mg/kg]	MIC (Staphylococcus aureus [7]) [µg/mL]	MIC (Serratia marcescens) [µg/mL]	solubility [8] [µg/mL]	MIC (Enterococcus faecium) [µg/mL]	MIC (Escherichia coli [9]) [µg/mL]	MIC (Enterobacter cloacae) [µg/mL]	MIC (Pseudomonas aeruginosa [10]) [µg/mL]	MIC (Pseudomonas aeruginosa [11]) [µg/mL]
CC(C)(C)n1cc(C(=O)O)c(=O)c2cc(F)c(N3CCNCC3)cc21	0.5 (≈ 1.44 µM)	0.13 (≈ 0.374 µM)	0.25 (≈ 0.72 µM)	10.3	21.7	1 (≈ 2.88 µM)	2.4	29	0.06 (≈ 0.173 µM)	0.5 (≈ 1.44 µM)	130 (≈ 374 µM)	4 (≈ 11.5 µM)	0.06 (≈ 0.173 µM)	0.13 (≈ 0.374 µM)		
CC1CN(c2cc3c(cc2F)c(=O)c(C(=O)O)cn3C(C)(C)C)CCN1 (stereo not given)	1 (≈ 2.77 µM)	0.015 (≈ 0.0415 µM)	0.5 (≈ 1.38 µM)	5.4		1 (≈ 2.77 µM)	5.4	25	0.06 (≈ 0.166 µM)	0.5 (≈ 1.38 µM)	1560 (≈ 4320 µM)	4 (≈ 11.1 µM)	0.008 (≈ 0.0221 µM)	0.03 (≈ 0.083 µM)		
CC(C)(C)n1cc(C(=O)O)c(=O)c2cc(F)c(N3C[C@@H]4C[C@H]3CN4)nc21		0.13 (≈ 0.361 µM)	0.13 (≈ 0.361 µM)	10.8	4	1 (≈ 2.77 µM)	0.5	14	0.13 (≈ 0.361 µM)	2 (≈ 5.55 µM)		4 (≈ 11.1 µM)	0.13 (≈ 0.361 µM)	0.25 (≈ 0.694 µM)	0.5 (≈ 1.39 µM)	
CN1CCN(c2nc3c(cc2F)c(=O)c(C(=O)O)cn3C(C)(C)C)CC1	1 (≈ 2.76 µM)	0.06 (≈ 0.166 µM)	0.5 (≈ 1.38 µM)			2 (≈ 5.52 µM)			0.06 (≈ 0.166 µM)	0.25 (≈ 0.69 µM)		0.5 (≈ 1.38 µM)	0.06 (≈ 0.166 µM)	0.06 (≈ 0.166 µM)		
CC1(N)CCN(c2cc3c(cc2F)c(=O)c(C(=O)O)cn3C(C)(C)C)C1 (stereo not given)		0.25 (≈ 0.692 µM)	1 (≈ 2.77 µM)			0.5 (≈ 1.38 µM)			0.06 (≈ 0.166 µM)	2 (≈ 5.53 µM)		4 (≈ 11.1 µM)	0.5 (≈ 1.38 µM)	0.5 (≈ 1.38 µM)		2 (≈ 5.53 µM)
CC(C)(C)n1cc(C(=O)O)c(=O)c2cc(F)c(N3C[C@@H]4C[C@H]3CN4)cc21		0.5 (≈ 1.39 µM)	1 (≈ 2.78 µM)			4 (≈ 11.1 µM)	10	23	0.25 (≈ 0.696 µM)	2 (≈ 5.56 µM)		16 (≈ 44.5 µM)	2 (≈ 5.56 µM)	0.5 (≈ 1.39 µM)	1 (≈ 2.78 µM)	
CC1(N)CCN(c2nc3c(cc2F)c(=O)c(C(=O)O)cn3C(C)(C)C)C1 (stereo not given)		0.06 (≈ 0.166 µM)	0.5 (≈ 1.38 µM)			0.5 (≈ 1.38 µM)			0.015 (≈ 0.0414 µM)	0.5 (≈ 1.38 µM)		4 (≈ 11 µM)	0.06 (≈ 0.166 µM)	0.13 (≈ 0.359 µM)		2 (≈ 5.52 µM)
CC(C)(C)n1cc(C(=O)O)c(=O)c2cc(F)c(N3C[C@@H](CN)[C@H](F)C3)nc21.CS(=O)(=O)O		0.13	0.5			0.03	0.8	18	0.004	1		0.25	0.06	0.06	0.5	
CC(C)(C)n1cc(C(=O)O)c(=O)c2cc(F)c(N3CCC(N)C3)nc21.CS(=O)(=O)O (stereo not given)		0.25	1	2.1	1.4	0.25	1.4	3.5	0.015	0.25		1	0.13	0.13	2	
CS(=O)(=O)O.C[C@H]1CN(c2nc3c(cc2F)c(=O)c(C(=O)O)cn3C(C)(C)C)C[C@H]1N		0.03	0.5	4.1	2.4	0.13	1.6	9	0.015	0.25		1	0.25	0.13	0.5	
CCNCC1CCN(c2nc3c(cc2F)c(=O)c(C(=O)O)cn3C(C)(C)C)C1 (stereo not given)		0.25 (≈ 0.64 µM)	1 (≈ 2.56 µM)			2 (≈ 5.12 µM)			0.13 (≈ 0.333 µM)	1 (≈ 2.56 µM)		8 (≈ 20.5 µM)	0.13 (≈ 0.333 µM)	0.25 (≈ 0.64 µM)		2 (≈ 5.12 µM)
CC(C)(C)n1cc(C(=O)O)c(=O)c2cc(F)c(N3C[C@@H](CN)[C@@H](F)C3)nc21		0.25 (≈ 0.657 µM)	0.5 (≈ 1.31 µM)	18	18	0.13 (≈ 0.342 µM)	4.5	18	0.015 (≈ 0.0394 µM)	0.5 (≈ 1.31 µM)		1 (≈ 2.63 µM)	0.06 (≈ 0.158 µM)	0.25 (≈ 0.657 µM)	0.5 (≈ 1.31 µM)	
CN1CCN(c2cc3c(cc2F)c(=O)c(C(=O)O)cn3C(C)(C)C)CC1.Cl	0.5	0.25	0.25			4			0.03	1		16	0.03	0.25		
CC(C)(C)n1cc(C(=O)O)c(=O)c2cc(F)c(N3CCC(N)C3)cc21.Cl (stereo not given)		0.25	0.5	23	5.4	0.25	8.2	19.9	0.03	1	70	2	0.06	0.13	1	
